17 molecules from ChEMBL document CHEMBL1133896, “Structure-activity study and analgesic efficacy of amino acid derivatives as N-type calcium channel blockers” (Bioorg Med Chem Lett, 2001) can be followed below.

Experiment [1] is described as follows: In vitro inhibition against L-type calcium influx in mouse pituitary tumor derived cells (AtT-20). Conditions: AtT20. The format is functional.
Experiment [2] in a line: Selectivity ratio between the L-type to N-type calcium influx. The format is functional.
For experiment [3], the target named is T1, Voltage-dependent N-type calcium channel subunit alpha-1B (Homo sapiens, UniProt Q00975). The experiment can be described thus: In vitro inhibition against N-type calcium influx in IMR-32 cells. Type of experiment: functional, cell-based.
Target sequence in this assay (Q00975 whole entry): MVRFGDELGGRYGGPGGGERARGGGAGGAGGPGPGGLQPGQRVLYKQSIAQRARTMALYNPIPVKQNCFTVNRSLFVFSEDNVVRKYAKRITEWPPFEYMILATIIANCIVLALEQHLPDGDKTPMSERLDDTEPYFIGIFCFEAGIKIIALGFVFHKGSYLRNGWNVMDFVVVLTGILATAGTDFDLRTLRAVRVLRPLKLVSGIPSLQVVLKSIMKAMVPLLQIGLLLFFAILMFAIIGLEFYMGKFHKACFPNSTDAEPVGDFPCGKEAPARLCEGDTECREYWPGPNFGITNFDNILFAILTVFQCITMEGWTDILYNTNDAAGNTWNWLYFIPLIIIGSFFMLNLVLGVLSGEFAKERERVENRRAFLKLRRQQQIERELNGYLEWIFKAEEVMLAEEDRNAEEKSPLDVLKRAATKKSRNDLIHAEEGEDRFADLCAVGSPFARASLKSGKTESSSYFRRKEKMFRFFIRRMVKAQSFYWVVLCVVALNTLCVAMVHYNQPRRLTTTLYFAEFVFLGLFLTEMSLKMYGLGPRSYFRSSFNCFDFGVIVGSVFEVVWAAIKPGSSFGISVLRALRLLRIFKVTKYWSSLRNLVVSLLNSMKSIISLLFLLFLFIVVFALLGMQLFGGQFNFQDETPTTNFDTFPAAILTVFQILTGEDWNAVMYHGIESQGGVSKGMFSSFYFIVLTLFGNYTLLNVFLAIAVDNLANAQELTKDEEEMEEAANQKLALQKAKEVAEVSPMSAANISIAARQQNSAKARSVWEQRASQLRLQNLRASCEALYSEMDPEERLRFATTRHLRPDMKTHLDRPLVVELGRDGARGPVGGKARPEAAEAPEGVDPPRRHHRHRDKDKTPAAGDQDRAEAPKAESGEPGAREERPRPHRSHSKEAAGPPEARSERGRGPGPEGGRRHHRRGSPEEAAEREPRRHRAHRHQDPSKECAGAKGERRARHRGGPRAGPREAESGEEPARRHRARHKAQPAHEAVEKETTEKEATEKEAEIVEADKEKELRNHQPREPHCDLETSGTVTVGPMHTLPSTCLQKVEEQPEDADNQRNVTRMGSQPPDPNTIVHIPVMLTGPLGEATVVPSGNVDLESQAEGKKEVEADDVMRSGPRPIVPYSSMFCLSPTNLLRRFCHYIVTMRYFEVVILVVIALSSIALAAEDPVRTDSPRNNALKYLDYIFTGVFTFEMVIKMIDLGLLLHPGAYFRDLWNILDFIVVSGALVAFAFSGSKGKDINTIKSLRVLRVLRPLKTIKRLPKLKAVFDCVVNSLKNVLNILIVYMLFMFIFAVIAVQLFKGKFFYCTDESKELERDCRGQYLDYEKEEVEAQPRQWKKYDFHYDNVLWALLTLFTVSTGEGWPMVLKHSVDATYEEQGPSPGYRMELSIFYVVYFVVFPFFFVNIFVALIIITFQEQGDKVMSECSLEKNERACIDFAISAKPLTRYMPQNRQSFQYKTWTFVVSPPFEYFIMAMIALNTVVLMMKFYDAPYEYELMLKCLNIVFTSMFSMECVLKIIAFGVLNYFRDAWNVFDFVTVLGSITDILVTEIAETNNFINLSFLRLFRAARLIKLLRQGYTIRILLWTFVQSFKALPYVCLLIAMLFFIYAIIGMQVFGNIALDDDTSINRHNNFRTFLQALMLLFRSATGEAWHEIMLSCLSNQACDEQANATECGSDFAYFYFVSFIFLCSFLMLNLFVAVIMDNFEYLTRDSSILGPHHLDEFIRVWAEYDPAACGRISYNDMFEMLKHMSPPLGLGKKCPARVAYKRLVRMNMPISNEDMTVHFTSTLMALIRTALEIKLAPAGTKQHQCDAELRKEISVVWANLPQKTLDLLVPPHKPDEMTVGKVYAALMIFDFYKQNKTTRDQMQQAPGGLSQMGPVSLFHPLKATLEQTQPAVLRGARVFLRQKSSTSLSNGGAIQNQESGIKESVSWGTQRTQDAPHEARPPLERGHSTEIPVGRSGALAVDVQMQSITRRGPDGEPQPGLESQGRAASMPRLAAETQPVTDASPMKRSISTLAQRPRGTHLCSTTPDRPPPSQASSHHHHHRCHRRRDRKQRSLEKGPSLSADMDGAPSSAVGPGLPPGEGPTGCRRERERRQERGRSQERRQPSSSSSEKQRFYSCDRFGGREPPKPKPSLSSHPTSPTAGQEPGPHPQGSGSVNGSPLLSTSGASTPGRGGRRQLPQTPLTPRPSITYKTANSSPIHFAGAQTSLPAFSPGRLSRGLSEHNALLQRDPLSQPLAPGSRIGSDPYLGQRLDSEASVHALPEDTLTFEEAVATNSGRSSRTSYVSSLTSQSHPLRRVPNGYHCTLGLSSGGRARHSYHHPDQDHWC
Experiment [4] concerns Rattus norvegicus. The experiment can be described thus: In vivo analgesic efficacy in the rat formalin induced pain model at 3 nmol/rat intrathecal dose. The format is functional. An outline of the steps: (§1)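 Rat formalin test. The read-out was paw flinching during the persistent nociceptive phase, expressed as % inhibition, n=3. Blood pressure and neurological behavior were also observed.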

For experiment [5], the target named is T1, Voltage-dependent N-type calcium channel subunit alpha-1B. The experiment can be described thus: In vitro inhibition of N-type calcium channel current in IMR-32 cells at 10 uM. The format is functional.
Target sequence in this assay (Q00975 whole entry, looked up): as the sequence (Q00975 whole entry) above
Experiment [6] concerns Rattus norvegicus. The experiment can be described thus: In vivo analgesic efficacy in rat formalin induced pain model at 100 mg/kg peroral dose. Type of experiment: functional. Conditions: route oral. An outline of the steps: as §1

Each structure is given as a SMILES string.

In the case of `COc1ccc(COC(=O)[C@H](CC(=O)OC2CCCCC2)NC(=O)OC(C)(C)C)cc1`, the IC50 was found to be 16 µM in experiment [1] and 2.3 µM in experiment [3]. Also, in experiment [2], the Selectivity ratio was 7.

For the molecule `COc1ccc(COC(=O)[C@H](COC(=O)C2CCCCC2)NC(=O)OC(C)(C)C)cc1`, the IC50 in experiment [1] was determined as 10 µM; in experiment [3] it was 1.6 µM. Moreover, the Selectivity ratio in experiment [2] was 6.3.

`COC(=O)C[C@H](NC(=O)OC(C)(C)C)C(=O)OCc1ccc(OC)cc1`: the IC50 in experiment [1] was determined as 14 µM; in experiment [3], 26 µM. Also, in experiment [2], the Selectivity ratio was found to be 0.5.

For the molecule `COc1ccc(COC(=O)[C@H](CC(=O)OC2CCC2)NC(=O)OC(C)(C)C)cc1`, the values for the IC50 in experiment [1] and in experiment [3] were 28 µM and 15 µM, respectively. The Selectivity ratio in experiment [2] stood at 1.9.

`COc1cccc(COC(=O)[C@H](CC(=O)OC2CCCC2)NC(=O)OC(C)(C)C)c1`: the IC50 was found to be 12 µM in experiment [1] and 3.8 µM in experiment [3]. Besides, in experiment [2], the Selectivity ratio amounted to 3.2.

For the molecule `CC(C)(C)OC(=O)N[C@@H](CC(=O)OC1CCCC1)C(=O)OCc1ccc(Cl)cc1`, the values for the IC50 in experiment [1] and in experiment [3] were 16 µM and 3.3 µM, respectively. For the same molecule, the Selectivity ratio in experiment [2] turned out to be 4.8.

Regarding `COc1ccc(CNC(=O)[C@H](COCC2CCCCC2)NC(=O)OC(C)(C)C)cc1`, the Inhibition in the experiment on Rattus norvegicus [4] is 35%. In addition, the values for the IC50 in experiment [1] and in experiment [3] were 3.8 µM and 0.95 µM, respectively. The Selectivity ratio in experiment [2] is 4. The inhibition in experiment [5] was found to be 38%.

As to `COc1ccc(COC(=O)[C@@H](CC(=O)OC2CCCC2)NC(=O)OC(C)(C)C)cc1`, the IC50 amounted to 2.9 µM in experiment [1] and 2 µM in experiment [3]. Also, the Selectivity ratio in experiment [2] was determined as 1.5.

For the molecule `COc1ccc(CNC(=O)[C@H](CSCC2CCCCC2)NC(=O)OC(C)(C)C)cc1`, the Inhibition in the experiment on Rattus norvegicus [4] stood at 36%. Also, the IC50 was determined as 1.7 µM in experiment [1] and 0.61 µM in experiment [3]. Further, the Selectivity ratio in experiment [2] turned out to be 2.8. Also, the inhibition in experiment [5] was 66%.

Turning to `COc1ccc(COC(=O)[C@H](CC(=O)OC2CCCCCC2)NC(=O)OC(C)(C)C)cc1`, the IC50 in experiment [1] is 12 µM; in experiment [3], 2.6 µM. The Selectivity ratio in experiment [2] worked out at 4.6.

Consider `CC(C)(C)OC(=O)N[C@@H](CC(=O)OC1CCCC1)C(=O)OCc1ccc(Br)cc1`, for which the IC50 in experiment [1] is 5.3 µM; in experiment [3], 3.4 µM. Besides, the Selectivity ratio in experiment [2] stood at 1.6.

As to `COc1ccc(COC(=O)[C@H](COCC2CCCCC2)NC(=O)OC(C)(C)C)cc1`, the results for the IC50 in experiment [1] and in experiment [3] were 8.4 µM and 1.2 µM, respectively. Also, the Selectivity ratio in experiment [2] was 7.

With `COc1ccccc1COC(=O)[C@H](CC(=O)OC1CCCC1)NC(=O)OC(C)(C)C`, the IC50 in experiment [1] turned out to be 15 µM; in experiment [3], 5.4 µM. Also, in experiment [2], the Selectivity ratio was 2.8.

With `COc1ccc(CNC(=O)[C@H](CSCC2CCCC2)NC(=O)OC(C)(C)C)cc1`, the Inhibition in the experiment on Rattus norvegicus [4] was 47%. The IC50 in experiment [1] came out at 3.9 µM; in experiment [3] it was 0.63 µM. The Selectivity ratio in experiment [2] was 6.2. Further, in experiment [5], the inhibition was determined as 45%. Moreover, in the experiment on Rattus norvegicus [6], testing at 100 mg/kg gave an inhibition in vivo of 43%.

In the experiment with Rattus norvegicus [4], `COc1ccc(COC(=O)[C@H](CC(=O)OC2CCCC2)NC(=O)OC(C)(C)C)cc1` showed an Inhibition of 31%. Further, the IC50 in experiment [1] turned out to be 15 µM; in experiment [3], 3.4 µM. Moreover, in experiment [2], the Selectivity ratio was found to be 4.4. Besides, the inhibition in experiment [5] was 34%.

In the case of `COc1ccc(CNC(=O)[C@H](CCOC2CCCCC2)NC(=O)OC(C)(C)C)cc1`, the values for the IC50 in experiment [1] and in experiment [3] were 13 µM and 4 µM, respectively. Moreover, the Selectivity ratio in experiment [2] came out at 3.3.

Consider `COc1ccc(CN(C)C(=O)[C@H](COCC2CCCCC2)NC(=O)OC(C)(C)C)cc1`, for which the IC50 in experiment [1] is 1.4 µM; in experiment [3] it was 1.8 µM. Besides, in experiment [2], the Selectivity ratio worked out at 0.8.
